# E coli WT exp – growth inhibitors of E. coli BW25113 wild type. OD600 absorbance. growth inhibition, % at 100 µM. actives 0.15% (n = 98,000);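 active means growth inhibition above about 50% at one test dose, limit read from the data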;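 further: growth measured after 20 h incubation at 37 °C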
# Ecoli tolC – E. coli tolC mutant growth inhibition | E. coli BW25113 tolC mutant growth, OD615 | growth inhibition, % at 10 µM (by protocol) | actives 2.2% (n = 65,000) | AID 573;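 active means growth inhibition at or above a cutoff equal to the mean over every tested compound plus 3 SD, cut at about 60% in these data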;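 further: growth measured after 20 h incubation at 37 °C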
#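 Test system – E. coli BW25113 ΔtolC::kan, tolC deletion mutant strain · Detection – OD at 615 nm · Buffer or medium – LB with kanamycin 50 µg/mL · Times – 20 h compound exposure of bacteria at 37 °C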
# PostGolgi yeast – growth inhibition of a yeast mutant, post-Golgi transport screen; actives 0.9% (n = 98,000); AID 739; post-Golgi transport phenotypic cell assay; inhibition, % at 10 µM;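 further: yeast cells grown in 1536-well plates; yeast grown about 18 h at 30C before absorbance read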
# PLAP activator – human PLAP activation; P05187; activation fold at 20 µM; purified PLAP enzyme, luminescent substrate read-out; hits give high values; actives 1.2% (n = 96,000); in the data active means activation fold above about 2
# Target sequence (P05187 whole entry, looked up): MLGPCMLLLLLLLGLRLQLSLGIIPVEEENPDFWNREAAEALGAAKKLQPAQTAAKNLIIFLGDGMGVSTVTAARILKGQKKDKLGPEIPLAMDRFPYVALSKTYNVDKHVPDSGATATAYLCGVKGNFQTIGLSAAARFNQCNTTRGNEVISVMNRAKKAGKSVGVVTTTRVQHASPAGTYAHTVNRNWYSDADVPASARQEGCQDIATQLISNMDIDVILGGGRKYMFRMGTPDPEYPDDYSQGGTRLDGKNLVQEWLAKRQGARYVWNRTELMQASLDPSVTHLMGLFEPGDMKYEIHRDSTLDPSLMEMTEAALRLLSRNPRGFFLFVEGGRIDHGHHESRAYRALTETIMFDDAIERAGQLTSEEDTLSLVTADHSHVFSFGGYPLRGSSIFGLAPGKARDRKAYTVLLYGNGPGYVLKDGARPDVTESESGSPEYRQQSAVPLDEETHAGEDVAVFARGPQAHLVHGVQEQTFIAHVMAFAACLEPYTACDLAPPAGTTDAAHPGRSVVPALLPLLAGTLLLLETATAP
# PostGolgi ctrl – yeast control strain growth, post-Golgi counter-screen. AID 738. inhibition, % at 10 µM. efflux-deficient yeast background strain, growth absorbance A615, 16 h. actives 5% (n = 98,000)
# Numbers without * were called inactive; . = not tested or not shown. Hits are enriched below; roughly 7.2% of the tested compounds scored in any of these assays. Unless noted, no stated cut-off is given here; in the data, active means inhibition above about 30%; inactive means the rest.
SMILES,E coli WT exp,Ecoli tolC,PostGolgi yeast,PLAP activator,PostGolgi ctrl
O=C(Nc1ccccc1C(=O)OCC(=O)N1CCc2ccccc2C1)c1ccco1,-24,34,1,1.2,32*
Cc1cc(C)c2nc(N3CCCC(C(=O)N4CCN(c5ncccn5)CC4)C3)sc2c1 (centres undefined),-5,.,-2,1.5,67*
CC(=O)C(Sc1nc(-c2ccco2)nc2c1c(=O)n(C)c(=O)n2C)C(=O)N(C)C (centres undefined),.,-8,.,.,.
Cc1ccc(C)c2c1cc(C)c1nnc(SCc3ccccn3)n12,5,.,36*,1.1,90*
CCOc1ccc(Br)cc1S(=O)(=O)Nc1nc(CN2CCOCC2)nc2sc(C)c(C)c12,-4,.,-6,1.2,12
N=c1c2c(-c3ccccc3)c(-c3ccccc3)oc2ncn1CCCN1CCOCC1,6,20,11,1.8,7
O=S(=O)(c1ccc(F)cc1)N1CCN(c2ncnc3c2cnn3-c2ccccc2)CC1,-4,-13,5,0.8,35*
CCN(CC(=O)Nc1ccc2c(c1)OC(F)(F)O2)Cc1nc2ccccc2c(=O)[nH]1,7,.,-7,.,9
O=c1oc2c(CN3CCCCCC3)c(O)ccc2cc1-c1nc2ccccc2[nH]1,.,29,.,2.4*,.
O=C(O)CSc1nc2ccccc2[nH]1,-5,.,20,0.9,-3
O=C(NCc1ccc2c(c1)OCO2)c1ccncc1,-2,-10,-11,1,3
CCOC(=O)c1coc(CNC(=O)c2c(C)oc3c2CCCC3)c1,13,9,4,1,32*
Cn1c2ccccc2c(=O)c2c(=O)n(C3CCCCC3)c(-c3cccs3)nc21,16,.,10,0.8,26
O=C(c1cc(-c2ccc(O)cc2)on1)N1CCc2ccccc2C1,2,21,5,1.3,28
O=C(Cc1coc(-c2ccc(F)cc2)n1)N1CCOCC1,3,-9,-1,1.2,-2
COc1ccc(-c2nnc3ccc(SCC(=O)N4CCN(c5ccccc5)CC4)nn23)cc1,.,9,.,.,.
COc1cc(C(c2c(C)[nH][nH]c2=O)c2c(C)[nH][nH]c2=O)ccc1OC(=O)c1cccc([N+](=O)[O-])c1,-2,.,-3,1.2,13
CCCOC(=O)c1ccc(Oc2cn[nH]c2-c2ccc(OC)cc2O)cc1,-2,95*,6,2.9*,43*
Cc1ccc(/C=C/C2=NN(Cc3ccccc3Cl)C(=O)CC2)cc1,-9,.,-1,1.4,41*
COc1ccc(CCN(C)CCCC(C#N)(c2ccc(OC)c(OC)c2)C(C)C)cc1OC (centres undefined),.,5,.,.,.
Cc1cc(NC(=O)CCC(=O)N(c2ccccc2)C(C(=O)NC2CCCC2)c2cccs2)no1 (centres undefined),-7,9,-7,1.2,15
CC(=O)N1CCc2cc(S(=O)(=O)NCCCN3CCN(Cc4ccccc4)CC3)ccc21,-3,6,-1,1.6,3
CCCCSc1nc2c(c(C(F)(F)F)c1C#N)CCC2,2,.,-3,0.8,5
Cc1sc(NC(=O)C2CCCCC2C(=O)O)c(C(N)=O)c1-c1ccc(C(C)(C)C)cc1 (centres undefined),0,.,8,1.3,30*
COCCn1c(C23CC4CC(CC(C4)C2)C3)n[nH]c1=S,3,25,11,1.1,32*
SMILES,E coli WT exp,Ecoli tolC,PostGolgi yeast,PLAP activator,PostGolgi ctrl
Cc1ccc(S(=O)(=O)N2CCC(C(=O)N3CCC[C@H]3C(=O)NC3CCS(=O)(=O)C3)CC2)cc1 (some centres undefined),8,-16,-1,2*,-4
COc1ccc(C(=O)N2CCN(S(=O)(=O)c3cc(Cl)ccc3OC)CC2)cc1,-11,0,-3,0.8,3
COc1ccc(OCC(=O)N2CCN(c3nnc(-c4ccccc4)c4ccccc34)CC2)cc1,-11,30,-2,1.5,32*
COc1cccc(-c2cc(C(=O)N3C(C)CCCC3C)no2)c1 (centres undefined),-1,68*,-17,1.7,16
CCOc1cc2c3c(c1)C1(Nc4ccccc4S1)C(=O)N3C(C)(C)CC2C (centres undefined),-5,.,-5,1.7,37*
Cc1ccc2c(c1)cc(CN(Cc1ccco1)C(=O)COc1ccccc1)c1nnnn12,-16,36,5,1.6,42*
CCOC(=O)c1cn(CC)c2cc(N3CCSCC3)c(F)cc2c1=O,32,100*,0,1.3,6
CN(C)/C=C1\C(=O)c2ccc(N(C)C)nc2CC1c1ccccc1 (centres undefined),.,-8,.,.,.
CC(=O)c1c(C)[nH]c(C(=O)COc2ccc(C#N)cc2)c1C,-4,.,3,1.2,32*
Cc1c(C#N)c(N=CN(C)C)c(C(=O)c2ccccc2)n1-c1ccc(Br)cc1,-6,.,-3,1.7,43*
OC(CC1CC12c1ccccc1-c1ncccc12)(c1ccccc1)c1ccccc1 (centres undefined),-2,.,0,1.5,45*
Cc1ncsc1CCOC(=O)C12CC3CC(CC(C3)C1)C2,12,.,-3,0.9,46*
CCOC(=O)c1c(C)[nH]c(C)c1C(=O)CSc1ncccn1,-1,.,14,0.8,-14
c1csc(-c2noc(COc3ccc4c(c3)CCCC4)n2)c1,5,61*,-7,1,9
COC(=O)c1ccc(OCC(=O)c2ccccc2OC)cc1,-3,.,-9,1.5,8
CCc1ccccc1OCc1nc2ccc(S(=O)(=O)N3CCOCC3)cc2[nH]1,-11,.,-7,2*,10
CCOC(=O)c1cnn(-c2nc3sc4c(c3c(=O)[nH]2)CCCC4)c1N,.,94*,.,1.3,.
COc1ccc(NC(C)=O)cc1NC(=O)CSc1nc2ncccc2[nH]1,1,-1,1,2.4*,12
O=c1c(-c2ccnn2-c2cccc(Cl)c2)cnc2n1CCS2,-5,.,-8,0.9,5
O=C(Nc1cccc(-c2nnn(CC(=O)N3CCc4ccccc4C3)n2)c1)C1CCC1,-16,16,-8,2.3*,2
CCOC(=O)C1=C(C)NC(=O)NC1c1ccc(F)cc1 (centres undefined),.,-13,.,.,.
N#Cc1cc([N+](=O)[O-])ccc1Oc1cccc(/C=N/NC(=O)c2cccc(Cl)c2)c1,-9,.,-9,1,-2
CCOC(=O)C1CCN(C(=O)COc2ccc(S(=O)(=O)NC(C)C)cc2)CC1,-2,-7,14,1.2,-6
Cc1cc(C)cc(-n2c(C)cc(/C=N/NC(=O)CN(c3c(C)cccc3C)S(C)(=O)=O)c2C)c1,-13,.,1,2*,19
CC1(C)CC(=O)C2=C(C1)N(c1ccc(F)cc1)C(=O)CC2c1ccsc1 (centres undefined),6,.,-2,0.9,3
Cc1nn(C(C)(C)C)c(OC(=O)c2ccc3c(c2)OCO3)c1S(=O)(=O)c1ccccc1,-11,16,4,1.3,37*
CCOc1ccc(N(CC(=O)NCc2cccc(OC)c2)S(=O)(=O)c2c(C)noc2C)cc1,-5,8,6,1,27
CCn1cc(Br)c(C(=O)Nc2ccc(OC)cc2)n1,16,5,-5,0.9,-3

# High-throughput results as filed in PubChem BioAssay.
